According to ChEMBL document CHEMBL1275327, “Synthesis and biological activities of pyrazolo[3,4-g]quinoxaline derivatives” (Eur J Med Chem, 2010):
The source made the active and inactive calls. No cut-off for these calls is given here.

Assays:
[1] = molecular target: Serine/threonine-protein kinase pim-2 (Homo sapiens) (UniProt Q9P1W9); test: Inhibition of Pim2 assessed as residual enzyme activity at 1 uM
[2] = molecular target: Serine/threonine-protein kinase pim-3 (Homo sapiens) (UniProt Q86V86); test: Inhibition of Pim3 assessed as residual enzyme activity at 1 uM
[3] = molecular target: Serine/threonine-protein kinase pim-3 (Homo sapiens) (UniProt Q86V86); test: Inhibition of Pim3 assessed as residual enzyme activity at 10 uM
[4] = molecular target: Serine/threonine-protein kinase pim-1 (Homo sapiens) (UniProt P11309); test: Inhibition of Pim1 assessed as residual enzyme activity at 1 uM
Serine/threonine-protein kinase pim-1 (Homo sapiens), sequence (P11309 whole entry, looked up): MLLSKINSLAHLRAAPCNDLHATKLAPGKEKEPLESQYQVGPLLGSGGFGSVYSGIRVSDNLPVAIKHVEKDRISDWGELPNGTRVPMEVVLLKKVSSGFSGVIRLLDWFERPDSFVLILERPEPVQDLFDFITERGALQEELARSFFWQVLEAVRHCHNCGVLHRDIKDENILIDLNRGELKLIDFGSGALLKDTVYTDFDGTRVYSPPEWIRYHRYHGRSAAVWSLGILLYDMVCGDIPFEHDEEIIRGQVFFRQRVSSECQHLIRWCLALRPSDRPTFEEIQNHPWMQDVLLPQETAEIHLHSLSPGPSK

DU-145 [5] = test: Antiproliferative activity against human DU145 cells after 48 hrs by resazurin reduction test; format: functional, cell-based; settings: DU-145, 48 h
Summary of the method: (§1)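 Cells grown as monolayers in MEM with Earle's salts, 10% FCS, pyruvate, non-essential amino acids and gentamicin at 37 °C, 5% CO2. 5×10^3 cells/well adhered 16 h, then had 48 h continuous exposure to drug from a 20 mM DMSO stock. Resazurin (25 µg/mL, 1 h, 37 °C) was read by fluorescence (ex 530/em 590 nm). IC50 came from blank-corrected survival % vs control wells.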

[6] = molecular target: Serine/threonine-protein kinase pim-1 (Homo sapiens) (UniProt P11309); test: Inhibition of Pim1 assessed as residual enzyme activity at 10 uM
[7] = Antiproliferative activity against human Fibroblast after 48 hrs by resazurin reduction test; format: cell-based; summary of the method: as §1
[8] = molecular target: Serine/threonine-protein kinase pim-2 (Homo sapiens) (UniProt Q9P1W9); test: Inhibition of Pim2 assessed as residual enzyme activity at 10 uM
PC-3 [9] = test: Antiproliferative activity against human PC3 cells after 48 hrs by resazurin reduction test; format: functional, cell-based; settings: PC-3, 48 h; summary of the method: as §1
PA-1 [10] = test: Antiproliferative activity against human PA1 cells after 48 hrs by resazurin reduction test; format: functional, cell-based; settings: PA-1, 48 h; summary of the method: as §1
PA-1 [11] = test: Antiproliferative activity against human PA1 cells assessed as inhibition of cell proliferation at 10 uM after 48 hrs by resazurin reduction test; format: functional; settings: PA-1, 48 h
Summary of the method: (§2)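 PA1 and PC3 screen: cells at 5×10^3/well adhered 16 h, then were treated 48 h continuously at 1 and 10 µM from a 20 mM DMSO stock. Growth inhibition was scored by resazurin reduction (25 µg/mL, 1 h, 37 °C; fluorescence ex 530/em 590 nm) relative to control wells after blank subtraction.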

DU-145 [12] = test: Antiproliferative activity against human DU145 cells assessed as inhibition of cell proliferation at 10 uM after 48 hrs by resazurin reduction test; format: functional; settings: DU-145, 48 h
[13] = Antiproliferative activity against human Fibroblast assessed as inhibition of cell proliferation at 10 uM after 48 hrs by resazurin reduction test; format: cell-based; settings: human fibroblasts
PC-3 [14] = test: Antiproliferative activity against human PC3 cells assessed as inhibition of cell proliferation at 10 uM after 48 hrs by resazurin reduction test; format: functional; settings: PC-3, 48 h; summary of the method: as §2

Serine/threonine-protein kinase pim-2 (Homo sapiens), sequence (Q9P1W9 whole entry, looked up): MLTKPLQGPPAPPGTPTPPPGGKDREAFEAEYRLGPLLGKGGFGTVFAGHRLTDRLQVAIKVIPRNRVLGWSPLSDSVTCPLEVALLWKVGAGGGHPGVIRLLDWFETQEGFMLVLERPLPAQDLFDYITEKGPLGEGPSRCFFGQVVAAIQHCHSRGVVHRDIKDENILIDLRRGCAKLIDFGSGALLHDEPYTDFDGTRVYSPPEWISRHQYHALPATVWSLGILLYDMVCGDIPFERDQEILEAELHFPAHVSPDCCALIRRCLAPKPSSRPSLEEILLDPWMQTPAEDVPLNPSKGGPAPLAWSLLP

SMILES	Activity [1]	Activity [2]	Activity [3]	Activity [4]	IC50 (DU-145 [5])	Activity [6]	IC50 [7]	Activity [8]	IC50 (PC-3 [9])	IC50 (PA-1 [10])	inhibition at 10 µM (PA-1 [11])	inhibition at 10 µM (DU-145 [12])	inhibition at 48 h, 10 µM [13]	inhibition at 10 µM (PC-3 [14])
CC1Cc2nc3cc4[nH]ncc4cc3nc2C1C (racemic)	inactive	72%	44%	88.5%	> 50 µM	59%	> 50 µM	inactive	> 50 µM	6.1 µM	–	–	–	–
c1ccc(C2Cc3nc4cc5cn[nH]c5cc4nc3C2)cc1 (racemic)	inactive	95%	79%	inactive	35 µM	83%	> 50 µM	inactive	> 50 µM	4.1 µM	–	–	–	–
CCc1nc2cc3cn[nH]c3cc2nc1CC	inactive	84%	31%	89%	> 50 µM	49%	> 50 µM	inactive	> 50 µM	6.5 µM	–	–	–	–
CC1(C)[C@H]2CC[C@]1(C)c1nc3cc4[nH]ncc4cc3nc12	inactive	83%	43%	96%	–	71%	–	78%	–	–	< 50%	< 50%	< 50%	< 50%
c1n[nH]c2cc3nc4c(nc3cc12)CCC4	inactive	81%	46.4%	95%	–	66.6%	–	inactive	–	–	< 50%	< 50%	< 50%	< 50%
c1n[nH]c2cc3nc4c(nc3cc12)CCCC4	inactive	58%	19.7%	90%	> 50 µM	55.1%	> 50 µM	inactive	> 50 µM	16 µM	–	–	–	–
CC1Cc2nc3cc4cn[nH]c4cc3nc2C1C (racemic)	inactive	73%	33%	inactive	> 50 µM	69%	> 50 µM	inactive	> 50 µM	4.7 µM	–	–	–	–
CC1(C)[C@@H]2CC[C@@]1(C)c1nc3cc4cn[nH]c4cc3nc12	82%	95%	37%	88%	–	45%	–	76%	–	–	< 50%	< 50%	< 50%	< 50%
Nc1cc2cn[nH]c2cc1N	inactive	69%	32%	95%	–	59%	–	inactive	–	–	< 50%	< 50%	< 50%	< 50%
